Blank lines part the entries; values can stand above or below the compound they belong to. Calls of active or inactive are those of the source. The calls are words filed in the database; no cut-off is given here.
Tests used:
HT-29 = experiment: Antiproliferative activity against human HT-29 cells assessed as growth inhibition after 48 hrs by MTT assay; assay type: functional, cell-based; settings: HT-29, 48 h
A549 = experiment: Antiproliferative activity against human A549 cells assessed as growth inhibition after 48 hrs by MTT assay; settings: A549, 48 h
[1] = Growth inhibition of human HSMC cells after 48 hrs by MTT assay; assay type: cell-based
A10 = experiment: Growth inhibition of rat A10 cells after 48 hrs by MTT assay; assay type: cell-based; settings: A10, 48 h
[2] = Growth inhibition of potorous tridactylus PtK2 cells after 48 hrs by MTT assay; assay type: cell-based; settings: PtK2, 48 h
HUVEC = experiment: Growth inhibition of HUVEC cells after 48 hrs by MTT assay; assay type: cell-based; settings: Homo sapiens
HeLa [3] = experiment: Cell cycle arrest in human HeLa cells assessed as accumulation at G2/M phase at 20 nM after 24 hrs by propidium iodide staining based flow cytometry analysis (reference value: 0.10 %); assay type: functional
HeLa [4] = experiment: Induction of mitotic arrest in human HeLa cells assessed as accumulation at G2/M phase at 2 to 20 nM after 24 hrs by flow cytometry analysis relative to control; assay type: functional, cell-based
HeLa [5] = experiment: Induction apoptosis in human HeLa cells at 10 nM after 24 hrs by Annexin V-based flow cytometry analysis; assay type: functional, cell-based
HeLa [6] = experiment: Induction apoptosis in human HeLa cells at 20 nM after 24 hrs by Annexin V-based flow cytometry analysis; assay type: functional, cell-based
HeLa [7] = experiment: Induction apoptosis in human HeLa cells assessed as caspase -3 activity at 100 nM after 24 hrs by single-cell immunofluorescence assay; assay type: functional, cell-based
HeLa [8] = experiment: Induction apoptosis in human HeLa cells at 20 nM after 24 hrs by Annexin V-based flow cytometry analysis
[9] = Cmax in nude CD-1 mouse at 5 mg/kg, iv by UPLC analysis; assay type: ADME, organism-based; parameters: dose 5 mg/kg, route intravenous; settings: in vivo
Method in brief: (§1)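 Male nude CD-1 mice, 4 weeks old; single iv rapid bolus 5 mg/kg in 3% DMSO + 30% PEG400 + 0.9% NaCl, or oral gavage 15 mg/kg in 5% DMSO + 20% PEG400 + water. Blood sampled at multiple times after dosing; plasma proteins precipitated, samples stored at −80 °C, quantified by UPLC-ESI triple-quadrupole MS/MS.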

[10] = AUC ( 0 to infinity) in nude CD-1 mouse at 5 mg/kg, iv by UPLC analysis; assay type: ADME, organism-based; parameters: time infinity, dose 5 mg/kg, route intravenous; settings: plasma; method in brief: as §1
Mus musculus [11] = experiment: Volume of distribution at steady state in nude CD-1 mouse at 5 mg/kg, iv and 15 mg/kg, po by UPLC analysis; assay type: ADME, organism-based; settings: in vivo; method in brief: as §1
[12] = Cmax in nude CD-1 mouse at 15 mg/kg, po by UPLC analysis; assay type: ADME, organism-based; parameters: dose 15 mg/kg, route oral; settings: in vivo; method in brief: as §1
[13] = Tmax in nude CD-1 mouse at 15 mg/kg, po by UPLC analysis; assay type: ADME, organism-based; parameters: dose 15 mg/kg, route oral; settings: in vivo; method in brief: as §1
[14] = AUC ( 0 to infinity) in nude CD-1 mouse at 15 mg/kg, po by UPLC analysis; assay type: ADME, organism-based; parameters: time infinity, dose 15 mg/kg, route oral; settings: plasma; method in brief: as §1
Mus musculus [15] = experiment: Oral bioavailability in nude CD-1 mouse at 15 mg/kg by UPLC analysis; assay type: ADME, organism-based; settings: in vivo; method in brief: as §1
Liver microsomes = experiment: Metabolic stability in human liver microsomes assessed as compound remaining after 30 mins by LC-MS/MS analysis; assay type: ADME, Microsome; settings: 0.5 h
Method in brief: (§2)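 Compound at 1 μM final, in duplicate, preincubated 10 min at 37 °C with liver microsomes (0.5 mg/mL final) in potassium phosphate buffer pH 7.4 with 3 mM MgCl2; started with NADP/glucose-6-phosphate/G6P dehydrogenase. Samples taken 0–30 min, quenched in acetonitrile, quantified by LC-MS/MS; percent remaining at 30 min versus time zero peak area; no-cofactor control included.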

Liver = experiment: Metabolic stability in mouse liver microsomes assessed as compound remaining after 30 mins by LC-Ms/Ms analysis; assay type: ADME, Microsome; settings: 0.5 h; method in brief: as §2
OVCAR-8 = experiment: cells; settings: Homo sapiens, OVCAR-8, 96 h
[16] = Growth inhibition of doxorubicin-resistant human NCI-ADR-RES cells overexpressing P-glycoprotein after 96 hrs; assay type: functional, cell-based

Compound: COc1ccc(/C=C\c2cc(OC)c(OC)c(OC)c2)cc1O [COMBRETASTATIN A4]
IC50 (HT-29): > 10000 nM
IC50 (A549): > 10000 nM
IC50 [1]: 5 nM
IC50 (A10): 1 nM
IC50 [2]: 3 nM
IC50 (HUVEC): 1 nM
Activity (HeLa [3]): 80%
Activity (HeLa [4]): Active
Activity (HeLa [5]): Active
Activity (HeLa [6]): Active
Activity (HeLa [7]): Active
Activity (HeLa [8]): Active

Cmax [9]: 35.7 ng/mL
AUC(0-inf) [10]: 2910 ng·h/mL
Vdss (Mus musculus [11]): 1.59 L/kg
Cmax [12]: 1340 ng/mL
Tmax [13]: 2 h
AUC(0-inf) [14]: 9720 ng·h/mL
F (Mus musculus [15]): 110%
Compound: COc1cc(Sc2c(-c3cc[nH]c3)[nH]c3ccccc23)cc(OC)c1OC

Stability (Liver microsomes): 6.6%
Stability (Liver): 0.07%
Compound: CCOc1ccc2ccc(=O)oc2c1 [ETHOXYCOUMARIN]

Compound: CC[C@]1(O)C[C@@H]2CN(CCc3c([nH]c4ccccc34)[C@@](C(=O)OC)(c3cc4c(cc3OC)N(C)[C@H]3[C@@](O)(C(=O)OC)[C@H](OC(C)=O)[C@]5(CC)C=CCN6CC[C@]43[C@@H]65)C2)C1 [VINBLASTINE]
Activity (HeLa [3]): 80%
Activity (HeLa [4]): Active
Activity (HeLa [5]): Active
Activity (HeLa [6]): Active
Activity (HeLa [7]): Active
IC50 (OVCAR-8): 15 nM
Activity (HeLa [8]): Active

IC50 (OVCAR-8): 2 nM
Compound: CC(=O)O[C@H]1C(=O)[C@@]2(C)[C@H]([C@H](OC(=O)c3ccccc3)[C@]3(O)C[C@H](OC(=O)[C@H](O)[C@@H](NC(=O)c4ccccc4)c4ccccc4)C(C)=C1C3(C)C)[C@]1(OC(C)=O)CO[C@@H]1C[C@@H]2O [PACLITAXEL]

Compound: CCC1=C[C@@H]2CN(C1)Cc1c([nH]c3ccccc13)[C@@](C(=O)OC)(c1cc3c(cc1OC)N(C)[C@H]1[C@@](O)(C(=O)OC)[C@H](OC(C)=O)[C@]4(CC)C=CCN5CC[C@]31[C@@H]54)C2 [VINORELBINE]
IC50 [16]: 5000 nM

Reference: ChEMBL document CHEMBL1938276, “Design and synthesis of 2-heterocyclyl-3-arylthio-1H-indoles as potent tubulin polymerization and cell growth inhibitors with improved metabolic stability” (J Med Chem, 2011)
